Test results taken from ChEMBL document CHEMBL3861959, “Synthesis and antiproliferative evaluation of novel 2-(4H-1,2,4-triazole-3-ylthio)acetamide derivatives as inducers of apoptosis in cancer cells” (Eur J Med Chem, 2016).
Values after ≈ are worked out from the molar mass of the structure shown.

Key:
[1] = tested on: Human immunodeficiency virus 1; experiment: Antiviral activity against HIV1 3B infected in human MT4 cells assessed as protection against virus-induced cytopathic effect after 5 days MTT assay; format: functional, cell-based; settings: Human immunodeficiency virus 1, 3B, MT4, 120 h
In short: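 HIV-1 strain IIIB and HIV-2 strain ROD in MT-4 cells, MTT-based. Test compounds in serial five-fold dilutions, in triplicate wells run alongside mock-infected cells, with untreated infected and mock controls. MT-4 cells resuspended at 6 × 10^5 cells/mL. Absorbance read at 540 and 690 nm, median OD of three wells. EC50 is the 50% effective concentration.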

[2] = Cytotoxicity against human MT4 cells assessed as decrease in cell viability after 5 days by MTT assay; format: toxicity, cell-based
In short: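 MT-4 cells in mock-infected wells of the anti-HIV MTT setup. Compounds in serial five-fold dilutions in triplicate, cells at 6 × 10^5 cells/mL. Absorbance at 540 and 690 nm, median OD of three wells. CC50 is the concentration that lowers OD540 of the mock-infected control by 50%.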

[3] = Selectivity index, ratio of CC50 for human MT4 cells to EC50 for HIV1 3B; format: toxicity, cell-based; settings: read-out: Ratio CC50/EC50
In short: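 HIV-1 IIIB and HIV-2 ROD tested in MT-4 cells by MTT. Serial fivefold dilutions of compound added to triplicate mock- and virus-infected wells. MT-4 cells at 6 × 10^5 cells/mL. Absorbance read at 540/690 nm; median OD of three wells used. CC50 is the concentration reducing mock-infected OD540 by 50%. […]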

[4] = Cytotoxicity against human CCRF-CEM cells assessed as cell growth at 10^-5 M after 48 hrs by SRB assay relative to control; format: functional; settings: read-out: Activity
In short: (§1)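 NCI single-dose primary screen run under the US NCI protocol. Compounds tested at 10 µM across the 60-cell-line panel, with growth percent reported for each line.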

[5] = Cytotoxicity against human HL-60(TB) cells assessed as cell growth at 10^-5 M after 48 hrs by SRB assay relative to control; format: functional; settings: HL-60, 48 h, read-out: Activity
In short: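 NCI-60 one-dose primary screen run by the US NCI under its protocol. Single concentration of 10 µM across the 60-line human tumour panel, which includes HL-60(TB). Read-out is growth percent for each cell line. Lines reduced to about 32% growth or less are taken forward to full-panel testing over a 5-log dose range.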

[6] = Cytotoxicity against human RPMI8226 cells assessed as cell growth at 10^-5 M after 48 hrs by SRB assay relative to control; format: functional; settings: RPMI-8226, 48 h, read-out: Activity; in short: as §1
[7] = Cytotoxicity against human SR cells assessed as cell growth at 10^-5 M after 48 hrs by SRB assay relative to control; format: functional; settings: read-out: Activity
In short: (§2)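 Single-dose NCI 60-cell-line screen run under the US NCI protocol. Compounds tested at 10 µM. Read-out is growth percent for each cell line.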

[8] = Cytotoxicity against human A549 cells assessed as cell growth at 10^-5 M after 48 hrs by SRB assay relative to control; format: functional; settings: A549, 48 h, read-out: Activity; in short: as §1
[9] = Cytotoxicity against human EKVX cells assessed as cell growth at 10^-5 M after 48 hrs by SRB assay relative to control; format: functional; settings: read-out: Activity; in short: as §1
[10] = Cytotoxicity against human NCI-H522 cells assessed as cell growth at 10^-5 M after 48 hrs by SRB assay relative to control; format: functional; settings: NCI-H522, 48 h, read-out: Activity; in short: as §1
[11] = Cytotoxicity against human SW620 cells assessed as cell growth at 10^-5 M after 48 hrs by SRB assay relative to control; format: functional; settings: SW-620, 48 h, read-out: Activity; in short: as §2
[12] = Cytotoxicity against human SF295 cells assessed as cell growth at 10^-5 M after 48 hrs by SRB assay relative to control; format: functional; settings: SF-295, 48 h, read-out: Activity; in short: as §1
[13] = Cytotoxicity against human SNB75 cells assessed as cell growth at 10^-5 M after 48 hrs by SRB assay relative to control; format: functional; settings: SNB-75, 48 h, read-out: Activity; in short: as §2
[14] = Cytotoxicity against human U251 cells assessed as cell growth at 10^-5 M after 48 hrs by SRB assay relative to control; format: functional; settings: U-251, 48 h, read-out: Activity; in short: as §2
[15] = Cytotoxicity against human MALME-3M cells assessed as cell growth at 10^-5 M after 48 hrs by SRB assay relative to control; format: functional; settings: read-out: Activity; in short: as §1
[16] = Cytotoxicity against human SK-MEL-2 cells assessed as cell growth at 10^-5 M after 48 hrs by SRB assay relative to control; format: functional; settings: SK-MEL-2, 48 h, read-out: Activity; in short: as §2
[17] = Cytotoxicity against human SK-MEL-5 cells assessed as cell growth at 10^-5 M after 48 hrs by SRB assay relative to control; format: functional; settings: SK-MEL-5, 48 h, read-out: Activity; in short: as §2
[18] = Cytotoxicity against human UACC62 cells assessed as cell growth at 10^-5 M after 48 hrs by SRB assay relative to control; format: functional; settings: UACC-62, 48 h, read-out: Activity; in short: as §2
[19] = Cytotoxicity against human IGROV1 cells assessed as cell growth at 10^-5 M after 48 hrs by SRB assay relative to control; format: functional; settings: IGROV-1, 48 h, read-out: Activity; in short: as §1
[20] = Cytotoxicity against human OVCAR4 cells assessed as cell growth at 10^-5 M after 48 hrs by SRB assay relative to control; format: functional; settings: OVCAR-4, 48 h, read-out: Activity; in short: as §1
[21] = Cytotoxicity against human OVCAR5 cells assessed as cell growth at 10^-5 M after 48 hrs by SRB assay relative to control; format: functional; settings: OVCAR-5, 48 h, read-out: Activity; in short: as §1
[22] = Cytotoxicity against human NCI-ADR-RES cells assessed as cell growth at 10^-5 M after 48 hrs by SRB assay relative to control; format: functional; settings: read-out: Activity; in short: as §1
[23] = Cytotoxicity against human SKOV3 cells assessed as cell growth at 10^-5 M after 48 hrs by SRB assay relative to control; format: functional; settings: SK-OV-3, 48 h, read-out: Activity; in short: as §2
[24] = Cytotoxicity against human 786-0 cells assessed as cell growth at 10^-5 M after 48 hrs by SRB assay relative to control; format: functional; settings: 786-0, 48 h, read-out: Activity; in short: as §1
[25] = Cytotoxicity against human ACHN cells assessed as cell growth at 10^-5 M after 48 hrs by SRB assay relative to control; format: functional; settings: read-out: Activity; in short: as §1
[26] = Cytotoxicity against human Caki1 cells assessed as cell growth at 10^-5 M after 48 hrs by SRB assay relative to control; format: functional; settings: CAKI-1, 48 h, read-out: Activity; in short: as §1
[27] = Cytotoxicity against human SN12C cells assessed as cell growth at 10^-5 M after 48 hrs by SRB assay relative to control; format: functional; settings: read-out: Activity; in short: as §2
[28] = Cytotoxicity against human UO31 cells assessed as cell growth at 10^-5 M after 48 hrs by SRB assay relative to control; format: functional; settings: UO-31, 48 h, read-out: Activity; in short: as §2
[29] = Cytotoxicity against human Hs 578T cells assessed as cell growth at 10^-5 M after 48 hrs by SRB assay relative to control; format: functional; settings: read-out: Activity; in short: as §1
[30] = Cytotoxicity against human MDA-MB-468 cells assessed as cell growth at 10^-5 M after 48 hrs by SRB assay relative to control; format: functional; settings: MDA-MB-468, 48 h, read-out: Activity; in short: as §1

SMILES: Cc1ccc(C(C)C)c(OCc2nnc(SCC(=O)Nc3ccc(Cl)cc3)n2Cc2ccccc2)c1
- EC50 [1]: > 65.9 µg/mL
- CC50 at 120 h [2]: 65.9 µg/mL (≈ 126 µM)
- selectivity ratio [3]: < 1
- growth at 10 µM [4]: 72.7%
- growth at 10 µM [5]: 83.9%
- growth at 10 µM [6]: 83.8%
- growth at 10 µM [7]: -6.63%
- growth at 10 µM [8]: 27.9%
- growth at 10 µM [9]: 69.6%
- growth at 10 µM [10]: 90.4%
- growth at 10 µM [11]: 65.9%
- growth at 10 µM [12]: 88.1%
- growth at 10 µM [13]: 93.6%
- growth at 10 µM [14]: 40.9%
- growth at 10 µM [15]: 75.6%
- growth at 10 µM [16]: 108%
- growth at 10 µM [17]: 90.5%
- growth at 10 µM [18]: 94%
- growth at 10 µM [19]: 69.4%
- growth at 10 µM [20]: 33.4%
- growth at 10 µM [21]: 93.2%
- growth at 10 µM [22]: 69.1%
- growth at 10 µM [23]: 109%
- growth at 10 µM [24]: 38.9%
- growth at 10 µM [25]: 41.6%
- growth at 10 µM [26]: 93.9%
- growth at 10 µM [27]: 56.5%
- growth at 10 µM [28]: 53.6%
- growth at 10 µM [29]: 75.5%
- growth at 10 µM [30]: 72.3%

SMILES: CC(=O)Nc1ccc(OCc2nnc(SCC(=O)Nc3ccc(Br)cc3)n2Cc2ccccc2)cc1
- EC50 [1]: > 3.99 µg/mL
- CC50 at 120 h [2]: ≥ 3.99 µg/mL
- selectivity ratio [3]: ≤ 1
- growth at 10 µM [4]: 56.3%
- growth at 10 µM [5]: 63.8%
- growth at 10 µM [6]: 72.2%
- growth at 10 µM [7]: 97.7%
- growth at 10 µM [8]: 78.5%
- growth at 10 µM [9]: 70%
- growth at 10 µM [10]: 71.2%
- growth at 10 µM [11]: 59%
- growth at 10 µM [12]: 80.2%
- growth at 10 µM [13]: 103%
- growth at 10 µM [14]: 88.5%
- growth at 10 µM [15]: 93.8%
- growth at 10 µM [16]: 72.2%
- growth at 10 µM [17]: 69.8%
- growth at 10 µM [18]: 32.5%
- growth at 10 µM [19]: 83.2%
- growth at 10 µM [20]: 101%
- growth at 10 µM [21]: 92%
- growth at 10 µM [22]: 68.2%
- growth at 10 µM [23]: 110%
- growth at 10 µM [24]: 91.1%
- growth at 10 µM [25]: 58.6%
- growth at 10 µM [26]: 72.5%
- growth at 10 µM [27]: 85.7%
- growth at 10 µM [28]: 52.8%
- growth at 10 µM [29]: 97.9%
- growth at 10 µM [30]: 77.8%

SMILES: Cc1ccc(C(C)C)c(OCc2nnc(SCC(=O)Nc3ccc(S(N)(=O)=O)cc3)n2Cc2ccccc2)c1
- EC50 [1]: > 13 µg/mL
- CC50 at 120 h [2]: 13 µg/mL (≈ 23 µM)
- selectivity ratio [3]: < 1
- growth at 10 µM [4]: 35.6%
- growth at 10 µM [5]: 68.2%
- growth at 10 µM [6]: 40.8%
- growth at 10 µM [7]: 65.1%
- growth at 10 µM [8]: 50.6%
- growth at 10 µM [9]: 55.5%
- growth at 10 µM [10]: 75.3%
- growth at 10 µM [11]: 91.7%
- growth at 10 µM [12]: 70.7%
- growth at 10 µM [13]: 93.8%
- growth at 10 µM [14]: 64.6%
- growth at 10 µM [15]: 84.3%
- growth at 10 µM [16]: 80.9%
- growth at 10 µM [17]: 50.3%
- growth at 10 µM [18]: 51.2%
- growth at 10 µM [19]: 90.1%
- growth at 10 µM [20]: 88.8%
- growth at 10 µM [21]: 99.4%
- growth at 10 µM [22]: 77.1%
- growth at 10 µM [23]: 109%
- growth at 10 µM [24]: 92.3%
- growth at 10 µM [25]: 76%
- growth at 10 µM [26]: 81.1%
- growth at 10 µM [27]: 81.6%
- growth at 10 µM [28]: 42.7%
- growth at 10 µM [29]: 86.2%
- growth at 10 µM [30]: 70.5%
